The nature of assay [1]: Inhibition of AmpC beta-lactamase.
For another assay, the system named is Enterobacter cloacae. The assay is described as follows: Inhibition of Enterobacter cloacae beta-lactamase class C assessed as fold decrease in Ceftazidime MIC […]. An outline of the steps:
(§1)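 MICs were measured on clinical isolates following CLSI guidelines in Mueller-Hinton medium. Inhibitor was dissolved in 50% DMSO, with final DMSO below 5%, and combined with ceftazidime at a 1:1 β-lactam:inhibitor ratio. Fold change is compared with ceftazidime alone. Values are means of three independent experiments.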
(In general: Agar diffusion results depend on both activity and mobility in agar.)

Assay [2] has as its target AmpC (Klebsiella pneumoniae) (UniProt Q84AD8). As to the kind of experiment: Inhibition of Klebsiella pneumoniae AmpC beta-lactamase DHA-1 assessed as increase in ceftazidime-induced antibacterial activity by disk diffusion assay.
In the next assay the test system is Citrobacter freundii. The assay is described as follows: Inhibition of Citrobacter freundii beta-lactamase class C assessed as fold decrease in Ceftazidime MIC […]. The procedure, abridged:
as §1

Assay [3] has as its target AmpC (Klebsiella pneumoniae) (UniProt Q84AD8). As to the kind of experiment: Inhibition of Klebsiella pneumoniae AmpC beta-lactamase DHA-1 assessed as fold decrease in Ceftazidime MIC […]. The procedure, abridged:
as §1

For assay [4], the target named is Beta-lactamase CTX-M-14 (Escherichia coli) (UniProt Q9L5C7). The assay is described as follows: Inhibition of Escherichia coli class A beta-lactamase CTX-M-14 assessed as fold decrease in Ceftazidime MIC […]. The procedure, abridged: as §1
Assay [5] can be described thus: Inhibition of beta-lactamase CTX-M-9.
Another assay deals with Escherichia coli. The assay is described as follows: Inhibition of Escherichia coli beta-lactamase class C assessed as fold decrease in Ceftazidime MIC […]. The procedure, abridged: as §1
The test system of the next assay is Pseudomonas aeruginosa. As to the kind of experiment: Inhibition of Pseudomonas aeruginosa beta-lactamase class C assessed as fold decrease in Ceftazidime MIC […]. An outline of the steps:
as §1

For the next assay, the system named is Klebsiella pneumoniae. The assay is described as follows: Antimicrobial activity against AmpC-beta lactamase producing Klebsiella pneumoniae by disk diffusion assay. The class given is functional, organism-based.

The source made the active and inactive calls. The calls are words filed in the database; no cut-off is given here.

We go through twelve molecules from ChEMBL document CHEMBL1275363, “Design, synthesis, crystal structures, and antimicrobial activity of sulfonamide boronic acids as β-lactamase inhibitors” (J Med Chem, 2010).

With `COC(=O)c1ccc(CS(=O)(=O)NCB2OC(C)(C)C(C)(C)O2)cc1`, affinity in assay [1] was put at a Ki of 120 nM. The same measure, in the same setting: the result for `Nc1cccc(CS(=O)(=O)NCB(O)O)c1` reads 106 nM. In the case of `O=S(=O)(Cc1ccccc1)NCB(O)O` [PINACOL(PHENYLMETHANESULFONYLAMINO)METHANEBORONATE], the fold change (FC) with Enterobacter cloacae is 8; in the assay on Citrobacter freundii, 8; in assay [3], 8; in assay [4], 16; in the assay with Escherichia coli, 8; in the assay with Pseudomonas aeruginosa it was 8. In assay [2], the result was Active. The IC50 (usually the concentration that gives 50% inhibition) in assay [5] amounted to 6870 nM. For the same molecule, the outcome in the assay with Klebsiella pneumoniae was inactive. With `Cc1ccc(S(=O)(=O)NCB(O)O)cc1`, the Ki (in general, the dissociation constant of the complex between target and ligand, obtained from inhibition or displacement) in assay [1] is 210 nM. `CCOc1ccc2ccccc2c1S(=O)(=O)NCB(O)O` yielded a Ki in [1] of 670 nM. Still for that read-out and setting: the result for `O=C(Cc1ccccc1)NCB(O)O` reads 570 nM.

Molecule `CS(=O)(=O)NCB(O)O` [PINACOL(METHANESULFONYLAMINO)METHANEBORONATE] yielded a Ki in assay [1] of 789 nM. This Ki and that of the molecule before are within 1.5-fold of each other. On the same count and under the same terms, the result for `O=S(=O)(Cc1ccccc1)N[C@@H](Cc1ccccc1)B(O)O` reads 3720 nM. Take `O=C(O)c1ccc(CS(=O)(=O)NCB(O)O)cc1`: the result in [2] was Active. The IC50 in [5] stood at 1500 nM. Moreover, the result with Klebsiella pneumoniae was inactive. `O=C(Cc1cccs1)N[C@H](B(O)O)c1cccc(C(=O)O)c1` had an inhibition constant (Ki) in assay [1] of 1 nM.

As to `O=C(Cc1cccs1)N[C@@H](Cc1cccc(C(=O)O)c1)B(O)O`, the affinity in assay [1], expressed as Ki, was 39 nM. This Ki is about 39-fold higher than that of the molecule before.

`O=[N+]([O-])c1cccc(CS(=O)(=O)NCB(O)O)c1` showed an inhibitory constant (Ki) in [1] of 189 nM.
